Experimental data from ChEMBL document CHEMBL3259553 (J Med Chem, 2014).
≈ marks a conversion by molar mass, not a printed value. Calls of active or inactive are those of the source. No cut-off for these calls is given here.

Columns and labels:
[1] = tested on: Rattus norvegicus; assay: Cardiotoxicity in thyroidectomized rat assessed as induction of alpha-MHC hnRNA expression in cardiac myocyte at 5 to 37.5 mg/kg, ip measured after 6 hrs; format: toxicity, organism-based, Heart; set-up: dose 5-37.5 mg/kg, route intraperitoneal; conditions: in vivo
In short: (§1)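 Thyroidectomized rats were dosed intraperitoneally at 5, 20 or 37.5 mg/kg, with 4 rats per group. Vehicle was 4% DMSO, 15% PEG-400 and 81% of 30% HPBCD in phosphate buffer. Cardiac α-MHC hnRNA, in arbitrary units, and plasma concentration were measured 6 h after dosing. Comparators were untreated thyroidectomized rats and euthyroid rats.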

[2] = Plasma concentration in thyroidectomized rat at 5 mg/kg, ip measured after 6 hrs; format: ADME, organism-based; set-up: dose 5 mg/kg, route intraperitoneal; in short: as §1
[3] = tested on: Rattus norvegicus; assay: Toxicity in thyroidectomized rat assessed as T3 activity at 37.5 mg/kg, ip measured after 6 hrs; format: organism-based; set-up: dose 37.5 mg/kg, route intraperitoneal; conditions: in vivo
In short: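 Thyroidectomized rats, 4 per group, dosed ip at 5, 20 and 37.5 mg/kg in 4% DMSO, 15% PEG-400 and 81% of 30% HPBCD in phosphate buffer. Cardiac α-MHC hnRNA was measured 6 h post-dose and expressed relative to euthyroid or T3-treated full activity. Plasma exposure was measured at 6 h.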

[4] = biological target: Cytochrome P450 3A4 (Homo sapiens, UniProt P08684); assay: Inhibition of CYP3A4 (unknown origin); format: ADME
[5] = biological target: Cytochrome P450 2C19 (Homo sapiens, UniProt P33261); assay: Inhibition of CYP2C19 (unknown origin); format: ADME
In short: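 Time-dependent inhibition of the same enzyme was also assessed, with and without NADPH.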

[6] = tested on: Caco-2; assay: Permeability from apical to basolateral side of human Caco2 cells; format: ADME, cell-based
[7] = Clearance in rat at 5 mg/kg, iv; format: ADME, organism-based; set-up: dose 5 mg/kg, route intravenous; conditions: in vivo
In short: (§2)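 Rat pharmacokinetics after a 5 mg/kg dose given iv, or given orally as a suspension. Values are means with SD from N = 3 rats.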

[8] = Volume of distribution at steady state in rat at 5 mg/kg, iv; format: ADME, organism-based; set-up: dose 5 mg/kg, route intravenous; conditions: in vivo, read-out: Vdss
In short: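 Rats, N = 3, dosed iv at 5 mg/kg in parallel with a 5 mg/kg oral suspension. Pharmacokinetic parameters are mean values with SD.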

[9] = Half life in rat at 5 mg/kg, iv; format: ADME, organism-based; set-up: dose 5 mg/kg, route intravenous; conditions: in vivo; in short: as §2
[10] = AUC in rat at 5 mg/kg, po; format: ADME, organism-based; set-up: dose 5 mg/kg, route oral; conditions: plasma
[11] = Tmax in rat at 5 mg/kg, po; format: ADME, organism-based; set-up: dose 5 mg/kg, route oral; conditions: in vivo; in short: as §2
[12] = Half life in rat at 5 mg/kg, po; format: ADME, organism-based; set-up: dose 5 mg/kg, route oral; conditions: in vivo; in short: as §2
[13] = tested on: Mus musculus; assay: Antidyslipidemic activity in diet-induced obese C57Bl/6J mouse model assessed as reduction in cholesterol level at 0.3 to 10 mg/kg, po administered daily for 23 days; format: functional, organism-based
In short: (§3)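 C57Bl/6J mice aged six weeks were fed a high fat diet for 34 weeks. Body weight and food intake were monitored. BMD and body composition were assessed on day 22, and laboratory assessments were made at study end.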

[14] = tested on: Mus musculus; assay: Toxicity in diet-induced obese C57Bl/6J mouse model assessed as effect on bone mineral density at 0.3 to 10 mg/kg, po administered daily for 23 days; format: organism-based; set-up: dose 0.3-10 mg/kg, route oral; conditions: in vivo; in short: as §3
[15] = tested on: Mus musculus; assay: Toxicity in diet-induced obese C57Bl/6J mouse model assessed as effect on heart size at 0.3 to 10 mg/kg, po administered daily for 23 days; format: organism-based; set-up: dose 0.3-10 mg/kg, route oral; conditions: in vivo; in short: as §3
[16] = organism: Rattus norvegicus; assay: Antidyslipidemic activity in hypercholesterolemic rat model assessed as reduction in non-HDL-C level; format: functional, organism-based
[17] = organism: Rattus norvegicus; assay: Antidyslipidemic activity in hypercholesterolemic rat model assessed as reduction in liver triglycerides; format: functional, organism-based
[18] = organism: Rattus norvegicus; assay: Toxicity in hypercholesterolemic rat model assessed as effect on TSH level; format: organism-based; conditions: in vivo
[19] = organism: Rattus norvegicus; assay: Toxicity in hypercholesterolemic rat model assessed as effect on central thyroid axis; format: organism-based; conditions: in vivo
[20] = organism: Oryctolagus cuniculus; assay: Antidyslipidemic activity in hypercholesterolemic rabbit model assessed as reduction in non-HDL-C level; format: functional, organism-based
[21] = organism: Oryctolagus cuniculus; assay: Antidyslipidemic activity in hypercholesterolemic rabbit model assessed as reduction in liver triglycerides; format: functional, organism-based
[22] = organism: Oryctolagus cuniculus; assay: Toxicity in hypercholesterolemic rabbit model assessed as effect on central thyroid axis; format: organism-based; conditions: in vivo
[23] = tested on: Oryctolagus cuniculus; assay: Antidyslipidemic activity in hypercholesterolemic rabbit model assessed as reduction in lipid level in coadministered with atorvastatin; format: functional, organism-based
[24] = organism: Mus musculus; assay: Antidyslipidemic activity in diet-induced obese C57Bl/6J mouse model assessed as improvement of insulin sensitivity; format: functional, organism-based
[25] = organism: Mus musculus; assay: Antidyslipidemic activity in diet-induced obese C57Bl/6J mouse model assessed as lowering glucose level to near normal level; format: functional, organism-based
[26] = tested on: Homo sapiens; assay: Toxicity in healthy human with mildly elevated LDL-C level assessed as adverse events at 5 to 200 mg, po qd for 2 weeks by multiple ascending dose study; format: organism-based; conditions: in vivo, 336 h
In short: (§4)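 Multiple ascending dose study lasting 2 weeks, run after a single ascending dose study. Healthy subjects with LDL-C >110 mg/dL took oral doses once daily from 5 to 200 mg. Safety, thyroid axis measures (free T4, free T3, TSH), heart rate, QT and liver enzymes were monitored. Lipid changes were compared with placebo.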

[27] = tested on: Homo sapiens; assay: Toxicity in healthy human with mildly elevated LDL-C level assessed as central thyroid axis dysfunction at 5 to 200 mg, po qd for 2 weeks by multiple ascending dose study; format: organism-based; conditions: in vivo, 336 h; in short: as §4
[28] = tested on: Homo sapiens; assay: Toxicity in healthy human with mildly elevated LDL-C level assessed as effect on heart rate at 5 to 200 mg, po qd for 2 weeks by multiple ascending dose study; format: organism-based; conditions: in vivo, 336 h
In short: (§5)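 Multiple ascending dose study after single ascending dose study. Healthy subjects with LDL-C >110 mg/dL received once daily oral doses of 5 to 200 mg for 2 weeks. Safety and tolerability were assessed, covering QT interval, heart rate, vital signs and liver enzymes.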

[29] = tested on: Homo sapiens; assay: Toxicity in healthy human with mildly elevated LDL-C level assessed as effect on vital signs at 5 to 200 mg, po qd for 2 weeks by multiple ascending dose study; format: organism-based; conditions: in vivo, 336 h; in short: as §5
[30] = tested on: Homo sapiens; assay: Toxicity in healthy human with mildly elevated LDL-C level assessed as reversible reduction in free T4 level at 100 mg, po qd for 2 weeks; format: organism-based; set-up: scale not given: the % may be the effect or the level left; conditions: in vivo, 336 h
In short: (§6)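 Healthy subjects with LDL-C >110 mg/dL received once daily oral doses for 2 weeks in a multiple ascending dose study. Free T3, free T4 and TSH were compared with placebo.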

[31] = tested on: Homo sapiens; assay: Toxicity in healthy human with mildly elevated LDL-C level assessed as effect on TSH level at 100 to 200 mg, po qd for 2 weeks; format: organism-based; conditions: in vivo, 336 h; in short: as §6
[32] = tested on: Homo sapiens; assay: Antidyslipidemic activity in healthy human with mildly elevated LDL-C level assessed as reduction in LDL-C at 50 to 200 mg, po qd for 2 weeks by multiple ascending dose study relative to placebo control; format: functional; set-up: scale not given: the % may be the effect or the level left; in short: as §4
[33] = tested on: Homo sapiens; assay: Antidyslipidemic activity in healthy human with mildly elevated LDL-C level assessed as reduction in triglyceride at 50 to 200 mg, po qd for 2 weeks by multiple ascending dose study relative to placebo control; format: functional; set-up: scale not given: the % may be the effect or the level left; in short: as §4
[34] = tested on: Homo sapiens; assay: Antidyslipidemic activity in healthy human with mildly elevated LDL-C level assessed as reduction in lipids at 80 mg, po qd; format: functional, organism-based
[35] = tested on: Caco-2; assay: Permeability from basolateral to apical side of human Caco2 cells; format: ADME, cell-based
[36] = Plasma concentration in thyroidectomized rat at 20 mg/kg, ip measured after 6 hrs; format: ADME, organism-based; set-up: dose 20 mg/kg, route intraperitoneal; in short: as §1
[37] = Ratio of drug uptake in liver to plasma in diet-induced obese C57Bl/6J mouse model; format: ADME, tissue-based
[38] = Fraction unbound in human; format: ADME, organism-based; conditions: in vivo
[39] = Solubility of the compound at pH 7.04; conditions: buffer

Chain of Cytochrome P450 2C19 (P33261 whole entry): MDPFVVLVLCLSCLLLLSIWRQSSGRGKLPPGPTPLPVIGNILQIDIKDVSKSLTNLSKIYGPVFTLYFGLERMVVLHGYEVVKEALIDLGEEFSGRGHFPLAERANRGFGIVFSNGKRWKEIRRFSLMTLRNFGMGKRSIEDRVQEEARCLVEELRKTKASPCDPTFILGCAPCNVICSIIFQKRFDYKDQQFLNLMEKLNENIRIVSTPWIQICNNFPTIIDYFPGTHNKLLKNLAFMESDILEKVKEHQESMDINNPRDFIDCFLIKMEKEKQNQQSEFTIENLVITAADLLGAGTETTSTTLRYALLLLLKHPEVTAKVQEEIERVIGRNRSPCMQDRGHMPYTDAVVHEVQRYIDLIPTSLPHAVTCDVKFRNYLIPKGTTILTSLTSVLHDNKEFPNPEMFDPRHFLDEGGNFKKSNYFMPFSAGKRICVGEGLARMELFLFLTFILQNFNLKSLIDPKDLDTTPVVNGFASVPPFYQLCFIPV
Chain of Cytochrome P450 3A4 (P08684 whole entry): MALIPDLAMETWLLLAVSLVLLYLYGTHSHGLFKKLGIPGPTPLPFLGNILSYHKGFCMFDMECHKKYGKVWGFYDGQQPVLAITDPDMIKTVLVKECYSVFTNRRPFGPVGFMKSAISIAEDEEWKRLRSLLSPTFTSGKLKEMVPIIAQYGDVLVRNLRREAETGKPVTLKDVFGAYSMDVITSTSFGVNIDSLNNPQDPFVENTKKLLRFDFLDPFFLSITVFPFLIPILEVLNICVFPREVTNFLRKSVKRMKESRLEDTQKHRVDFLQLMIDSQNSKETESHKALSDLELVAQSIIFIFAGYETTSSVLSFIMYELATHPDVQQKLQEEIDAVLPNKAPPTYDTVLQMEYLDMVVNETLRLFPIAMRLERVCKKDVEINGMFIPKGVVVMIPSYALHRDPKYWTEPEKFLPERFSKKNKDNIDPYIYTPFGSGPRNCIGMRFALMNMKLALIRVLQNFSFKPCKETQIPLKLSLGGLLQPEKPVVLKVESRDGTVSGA

For `CC(C)c1cc(Oc2c(Cl)cc(-n3nc(C#N)c(=O)[nH]c3=O)cc2Cl)n[nH]c1=O` [RESMETIROM], which Activity [1] is on record?
The Activity was “Non-toxic”.

What about the concentration at 6 h [2] of the same molecule?
Its concentration at 6 h is 15.4 µM.

And the Activity [3]?
The Activity was 0%.

And the IC50 [4]?
Its IC50 is greater than 50 µM.

What about the IC50 [5] of the same molecule?
The IC50 was greater than 50 µM.

And the permeability [6]?
Its permeability is 1.37 ×10⁻⁶ cm/s.

And the clearance [7]?
The clearance was 2.35 mL/min/kg.

What about the Vd [8] of the same molecule?
Its Vd is 0.422 L/kg.

What about the half-life [9] of the same molecule?
The half-life was 3.4 h.

And the AUC [10]?
The AUC was 17400 ng·h/mL.

And the Tmax [11]?
Its Tmax is 6 h.

And the half-life [12]?
The half-life was 4.08 h.

What about the Activity [13] of the same molecule?
The Activity was “Active”.

And the Activity [14]?
The Activity was “Non-toxic”.

What about the Activity [15] of the same molecule?
Its Activity is “Non-toxic”.

And the Activity [16]?
Its Activity is “Active”.

And the Activity [17]?
The Activity was “Active”.

And the Activity [18]?
The Activity was “Non-toxic”.

And the Activity [19]?
Its Activity is “Non-toxic”.

And the Activity [20]?
Its Activity is “Active”.

And the Activity [21]?
Its Activity is “Active”.

What about the Activity [22] of the same molecule?
The Activity was “Non-toxic”.

What about the Activity [23] of the same molecule?
Its Activity is “Active”.

What about the Activity [24] of the same molecule?
The Activity was “Active”.

And the Activity [25]?
Its Activity is “Active”.

What about the Activity [26] of the same molecule?
The Activity was “Non-toxic”.

What about the Activity [27] of the same molecule?
Its Activity is “Non-toxic”.

What about the Activity [28] of the same molecule?
The Activity was “Non-toxic”.

And the Activity [29]?
Its Activity is “Non-toxic”.

And the Activity [30]?
The Activity was 10%.

And the Activity [31]?
Its Activity is “Non-toxic”.

What about the Activity [32] of the same molecule?
Its Activity is “<=30%”.

What about the Activity [33] of the same molecule?
Its Activity is “<=60%”.

And the Activity [34]?
The Activity was “Active”.

And the permeability [35]?
Its permeability is “permeable”.

And the concentration at 6 h [36]?
The concentration at 6 h was 57 µM.

And the Kp [37]?
Its Kp is 8.

What about the Fu [38] of the same molecule?
Its Fu is 0.6%.

What about the solubility [39] of the same molecule?
Its solubility is 1 µM (≈ 0.435 µg/mL).
